Measurements reported in publication PMC3125946 (Biochemistry, 2011).

T1: MjCobY (Methanocaldococcus jannaschii, UniProt Q58517, G153D)
T1 sequence (Q58517 1-196 G153D): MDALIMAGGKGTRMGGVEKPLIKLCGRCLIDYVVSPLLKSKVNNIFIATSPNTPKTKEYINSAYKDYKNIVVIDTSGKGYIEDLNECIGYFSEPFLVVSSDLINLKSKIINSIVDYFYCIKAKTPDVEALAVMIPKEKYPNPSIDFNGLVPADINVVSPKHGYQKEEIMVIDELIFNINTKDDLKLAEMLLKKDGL


Biological target: the molecule itself
Experiment: SEC

Row | Molecule | percent dimer (Monomer:Dimer Ratio) [%] | percent monomer (Monomer:Dimer Ratio) [%]
1 | MjCobY^G8D (enzyme, Methanocaldococcus jannaschii, UniProt Q58517 1-196, looked up) MDALIMADGKGTRMGGVEKPLIKLCGRCLIDYVVSPLLKSKVNNIFIATSPNTPKTKEYINSAYKDYKNIVVIDTSGKGYIEDLNECIGYFSEPFLVVSSDLINLKSKIINSIVDYFYCIKAKTPDVEALAVMIPKEKYPNPSIDFNGLVPAGINVVSPKHGYQKEEIMVIDELIFNINTKDDLKLAEMLLKKDGL | 67 | 33
2 | MjCobY P94A (enzyme, Methanocaldococcus jannaschii, UniProt Q58517 1-196, looked up) MDALIMAGGKGTRMGGVEKPLIKLCGRCLIDYVVSPLLKSKVNNIFIATSPNTPKTKEYINSAYKDYKNIVVIDTSGKGYIEDLNECIGYFSEAFLVVSSDLINLKSKIINSIVDYFYCIKAKTPDVEALAVMIPKEKYPNPSIDFNGLVPAGINVVSPKHGYQKEEIMVIDELIFNINTKDDLKLAEMLLKKDGL | 48 | 52
3 | MjCobY T53S (enzyme, Methanocaldococcus jannaschii, UniProt Q58517 1-196, looked up) MDALIMAGGKGTRMGGVEKPLIKLCGRCLIDYVVSPLLKSKVNNIFIATSPNSPKTKEYINSAYKDYKNIVVIDTSGKGYIEDLNECIGYFSEPFLVVSSDLINLKSKIINSIVDYFYCIKAKTPDVEALAVMIPKEKYPNPSIDFNGLVPAGINVVSPKHGYQKEEIMVIDELIFNINTKDDLKLAEMLLKKDGL | 24 | 76
4 | MjCobY R13A (enzyme, Methanocaldococcus jannaschii, UniProt Q58517 1-196, looked up) MDALIMAGGKGTAMGGVEKPLIKLCGRCLIDYVVSPLLKSKVNNIFIATSPNTPKTKEYINSAYKDYKNIVVIDTSGKGYIEDLNECIGYFSEPFLVVSSDLINLKSKIINSIVDYFYCIKAKTPDVEALAVMIPKEKYPNPSIDFNGLVPAGINVVSPKHGYQKEEIMVIDELIFNINTKDDLKLAEMLLKKDGL | 86 | 14
5 | MjCobY D83G (enzyme, Methanocaldococcus jannaschii, UniProt Q58517 1-196, looked up) MDALIMAGGKGTRMGGVEKPLIKLCGRCLIDYVVSPLLKSKVNNIFIATSPNTPKTKEYINSAYKDYKNIVVIDTSGKGYIEGLNECIGYFSEPFLVVSSDLINLKSKIINSIVDYFYCIKAKTPDVEALAVMIPKEKYPNPSIDFNGLVPAGINVVSPKHGYQKEEIMVIDELIFNINTKDDLKLAEMLLKKDGL | 18 | 82
6 | MjCobY P54A (enzyme, Methanocaldococcus jannaschii, UniProt Q58517 1-196, looked up) MDALIMAGGKGTRMGGVEKPLIKLCGRCLIDYVVSPLLKSKVNNIFIATSPNTAKTKEYINSAYKDYKNIVVIDTSGKGYIEDLNECIGYFSEPFLVVSSDLINLKSKIINSIVDYFYCIKAKTPDVEALAVMIPKEKYPNPSIDFNGLVPAGINVVSPKHGYQKEEIMVIDELIFNINTKDDLKLAEMLLKKDGL | 50 | 50
7 | MjCobY^G153D (enzyme, Methanocaldococcus jannaschii) MDALIMAGGKGTRMGGVEKPLIKLCGRCLIDYVVSPLLKSKVNNIFIATSPNTPKTKEYINSAYKDYKNIVVIDTSGKGYIEDLNECIGYFSEPFLVVSSDLINLKSKIINSIVDYFYCIKAKTPDVEALAVMIPKEKYPNPSIDFNGLVPADINVVSPKHGYQKEEIMVIDELIFNINTKDDLKLAEMLLKKDGL | 46 | 54
8 | MjCobY Y80F (enzyme, Methanocaldococcus jannaschii, UniProt Q58517 1-196, looked up) MDALIMAGGKGTRMGGVEKPLIKLCGRCLIDYVVSPLLKSKVNNIFIATSPNTPKTKEYINSAYKDYKNIVVIDTSGKGFIEDLNECIGYFSEPFLVVSSDLINLKSKIINSIVDYFYCIKAKTPDVEALAVMIPKEKYPNPSIDFNGLVPAGINVVSPKHGYQKEEIMVIDELIFNINTKDDLKLAEMLLKKDGL | 26 | 74
9 | MjCobY D101G (enzyme, Methanocaldococcus jannaschii, UniProt Q58517 1-196, looked up) MDALIMAGGKGTRMGGVEKPLIKLCGRCLIDYVVSPLLKSKVNNIFIATSPNTPKTKEYINSAYKDYKNIVVIDTSGKGYIEDLNECIGYFSEPFLVVSSGLINLKSKIINSIVDYFYCIKAKTPDVEALAVMIPKEKYPNPSIDFNGLVPAGINVVSPKHGYQKEEIMVIDELIFNINTKDDLKLAEMLLKKDGL | 66 | 34
10 | MjCobY K19A (enzyme, Methanocaldococcus jannaschii, UniProt Q58517 1-196, looked up) MDALIMAGGKGTRMGGVEAPLIKLCGRCLIDYVVSPLLKSKVNNIFIATSPNTPKTKEYINSAYKDYKNIVVIDTSGKGYIEDLNECIGYFSEPFLVVSSDLINLKSKIINSIVDYFYCIKAKTPDVEALAVMIPKEKYPNPSIDFNGLVPAGINVVSPKHGYQKEEIMVIDELIFNINTKDDLKLAEMLLKKDGL | 64 | 36
11 | MjCobY E18D (enzyme, Methanocaldococcus jannaschii, UniProt Q58517 1-196, looked up) MDALIMAGGKGTRMGGVDKPLIKLCGRCLIDYVVSPLLKSKVNNIFIATSPNTPKTKEYINSAYKDYKNIVVIDTSGKGYIEDLNECIGYFSEPFLVVSSDLINLKSKIINSIVDYFYCIKAKTPDVEALAVMIPKEKYPNPSIDFNGLVPAGINVVSPKHGYQKEEIMVIDELIFNINTKDDLKLAEMLLKKDGL | 60 | 40
12 | MjCobY P20A (enzyme, Methanocaldococcus jannaschii, UniProt Q58517 1-196, looked up) MDALIMAGGKGTRMGGVEKALIKLCGRCLIDYVVSPLLKSKVNNIFIATSPNTPKTKEYINSAYKDYKNIVVIDTSGKGYIEDLNECIGYFSEPFLVVSSDLINLKSKIINSIVDYFYCIKAKTPDVEALAVMIPKEKYPNPSIDFNGLVPAGINVVSPKHGYQKEEIMVIDELIFNINTKDDLKLAEMLLKKDGL | 37 | 63

These molecules were tested against T1, MjCobY (assay: isothermal titration calorimetry).
Assay type: binding
Outline: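 Recombinant G153D variant purified by heat step (75°C, 15 min), ammonium sulfate, hydrophobic interaction, anion exchange and size-exclusion chromatography; dialysed at 4 °C against Tris-HCl 50 mM pH 8.0, NaCl 50 mM, MgCl2 10 mM, TCEP 4 mM. GTP in spent dialysate; 1 mM stock titrated by 27 injections into 18 µM protein dimers at 27 °C.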

Row | Molecule | Kd [nM]
13 | Nc1nc2c(ncn2[C@@H]2O[C@H](COP(=O)(O)OP(=O)(O)OP(=O)(O)O)[C@@H](O)[C@H]2O)c(=O)[nH]1 [GTP] | 400 ± 40
